# Reference: publication PMC5774632 (Science translational medicine, 2017)
# B1: pegfilgrastim (protein, chains of the INN, looked up)
# chain: TPLGPASSLPQSFLLKCLEQVRKIQGDGAALQEKLCATYKLCHPEELVLLGHSLGIPWAPLSSCPSQALQLAGCLSQLHSGLFLYQGLLQALEGISPELGPTLDTLQLDVADFATTIWQQMEELGMAPALQPTQGAMPAFASAFQRRAGGVLVASHLQSFLEVSYRVLRHLAQP
# modifications: PEG
# Columns and labels:
# C57BL/6 mice = test: 5FU survival assay; assay type: in vivo, mouse; settings: for survival in serial 5FU assay: 10-day intervals; for increase in median survival over controls / median survival: 100 mg/kg IP 12 h before each 5FU
# Summary of the method: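 Female C57BL/6 mice, 8–10 weeks old, got 150 mg/kg 5FU IP once every 7 or 10 days. Test compound was given IP at 50 or 100 mg/kg at 30 minutes, 12 hours and/or 24 hours before each 5FU dose. Mice were monitored daily.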
# [1] = tested on: RB-expressing human cell lines; settings: vast majority of RB-expressing human cell lines; cited from earlier work
# [2] = Terminal half-lives of SCLC standard of care chemotherapy agents; assay type: in vivo; settings: 4 half-lives
# [3] = ref not given; cited from earlier work
# human BM HSPCs = test: Human BM proliferation assay; assay type: in vivo; settings: 192 mg/m^2, 24 hours after dose
# Summary of the method: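 Healthy volunteers in the 192 mg/m2 single-IV-dose cohort each gave one bone marrow aspirate: predose (n = 5), 24 h (n = 3) or 32 h (n = 4). Lineages were identified by flow cytometry with CD45, CD34, CD14, CD11b, CD71 and CD61. Cell cycle phase (G0/G1 vs S/G2/M) came from DRAQ5 DNA content.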
# murine HSPCs = test: In vivo G1T28 dose response and pharmacodynamic assay; set-up: species or system mouse
# Summary of the method: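 Female C57BL/6 mice, 8–10 weeks old, got a single IP dose of 50 or 100 mg/kg test compound. EdU 10 mg/kg IP followed at 0.5 to 168 h, and BM and thymus were harvested 2 h later. Surface-stained cells were live/dead-labelled, fixed in 5% formalin, permeabilised with saponin and click-stained with Alexa Fluor 555 azide. DNA was stained with 2 μg/ml DAPI before flow cytometry. n = 3–6 mice/dose/time point.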
# HSCs = test: Serial 5FU treatment and competitive BM reconstitution assay; assay type: in vivo, mouse; settings: for long-term reconstitution of PB lineages by donor HSCs, primary transplantation: vs 5FU only
# Summary of the method: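 Donors were female CD45.1 mice given 4 rounds of PBS or 150 mg/kg 5FU at 3-week intervals; some got 150 mg/kg test compound by gavage (vehicle 50 mM citrate, pH 4.0) 30 min before each 5FU. Eight weeks after the last dose, 500,000 donor BM cells plus 500,000 CD45.2 competitor cells went into C57BL/6 recipients irradiated with 2 × 540 rads. Five donors per group, five recipients each. Lineage chimerism was tracked in PB every 4 weeks for ≥16 weeks.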
# [4] = Human PK study, first-in-human Phase I, single IV infusion; assay type: in vivo
# Summary of the method: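 Healthy volunteers got a single IV infusion (6–192 mg/m2), with blood sampled predose and at multiple later times. Plasma was spiked with D3-labelled internal standard and protein-precipitated with acetonitrile, then quantified by validated LC-MS/MS. Calibration was 0.5 to 1,000 ng/mL, weighted (1/x2) linear, LLOQ 0.5 ng/mL. PK parameters were derived by noncompartmental and compartmental methods.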
# BM HSCs = test: H2B-GFP label dilution assay; assay type: in vivo, mouse
# Summary of the method: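 Adult homozygous H2B-GFP;M2-rtTA mice got 2 mg/ml doxycycline in drinking water for 6 weeks. Two weeks after withdrawal, vehicle or 150 mg/kg test compound was gavaged 12 h before vehicle or 150 mg/kg 5FU. BM was harvested 4 weeks after 5FU, and Lin−c-Kit+Sca-1+CD150+CD48− HSC H2B-GFP dilution was curve-fitted. PI = daughter cells per labelled HSC; log2(PI) = divisions. Mean ± SD, 3–6 mice, 3 experiments.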
# BM progenitors = test: Single dose 5FU hematologic recovery and methylcellulose colony formation assay; assay type: in vivo, mouse
# [5] = Human safety and tolerability assessment, Phase I healthy volunteers; assay type: in vivo
# Summary of the method: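 Single-centre, double-blind, randomised, placebo-controlled (3:1) single-dose IV study in healthy adults aged 18–60, BMI 18–32 kg/m2, ≥50 kg. Doses were 6, 12, 24, 48, 96 or 192 mg/m2. Subjects stayed in clinic Day −1 to Day 5 and returned Days 7, 10 and 14. Monitoring covered AEs, clinical laboratory tests, vital signs, 12-lead ECG and physical examination. Toxicity was graded by CTCAE v4.0.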
# [6] = after intraperitoneal injection; cited from earlier work
# [7] = after G1T28 treatment, single IP 50 or 100 mg/kg
# [8] = 4 rounds of 5FU at 3-week intervals
# [9] = human, plasma, intravenous, 192 mg/m2
# [10] = G1T28 12 hours before single 5FU, 4 weeks after 5FU
# [11] = single agent, 6 weeks after doxycycline removal
molecule,measurement,setting,value
"CC(=O)c1c(C)c2cnc(Nc3ccc(N4CCNCC4)cn3)nc2n(C2CCCC2)c1=O [palbociclib, reference compound]",survival in serial 5FU assay,C57BL/6 mice,survival benefit
same,EC50,[1],> 2000 nM
COc1cc([C@@H]2c3cc4c(cc3[C@@H](O[C@@H]3O[C@@H]5CO[C@@H](C)O[C@H]5[C@H](O)[C@H]3O)[C@H]3COC(=O)[C@H]23)OCO4)cc(OC)c1O [etoposide],fraction cleared during a 32-hour G1 arrest,[2],approximately 94%
same,terminal half-life,[3],7.5 h
"CN(C)C(=O)c1cc2cnc(Nc3ccc(N4CCNCC4)cn3)nc2n1C1CCCC1 [ribociclib, reference compound]",survival in serial 5FU assay,C57BL/6 mice,survival benefit
"CN1CCN(c2ccc(Nc3ncc4cc5n(c4n3)C3(CCCCC3)CNC5=O)nc2)CC1 [G1T28, trilaciclib]",reduction in S/G2/M cell frequency of total BM cells,human BM HSPCs,45%
same,duration of reduction in EdU incorporation in HSCs before recovery,murine HSPCs; [7],up to 36 hours
same,time of minimum EdU incorporation and S/G2/M cell frequency in HSCs,murine HSPCs; [7],12 h
same,EdU incorporation (S-phase cells) in all hematopoietic cell types,"murine HSPCs; single IP dose, 12 hours after treatment",dose-dependent reduction in EdU incorporation
same,"long-term reconstitution of PB lineages by donor HSCs, primary transplantation",HSCs; [8],enhanced reconstitution of all lineages
same,reconstitution in secondary recipients,HSCs; secondary transplantation 32 weeks after initial transplantation,significantly greater overall reconstitution
same,end of fast α-phase of elimination,[4]; after end of infusion,approximately 4 h
same,end of β-phase of elimination,[4]; after end of infusion,approximately 36 h
same,half-life,"[4]; human, plasma, intravenous",5.32 to 9.28 h
same,Cmax,[4]; [9],1700 ng/mL
same,half-life,[4]; [9],12.9 to 14.7 h
same,Tmax,"[4]; human, plasma, iv",0.25 to 0.47 h
same,contribution of the terminal phase to the effective half-life,[4]; in vivo,15-20%
same,increase in median survival over controls,C57BL/6 mice; 5FU at 7-day intervals,55%
same,median survival,C57BL/6 mice; 5FU at 7-day intervals,28 days
same,increase in median survival over controls,C57BL/6 mice; 5FU at 10-day intervals,125%
same,median survival,C57BL/6 mice; 5FU at 10-day intervals,63 days
same,survival protection,"C57BL/6 mice; 10-day assay, G1T28 30 minutes before each 5FU",Marked protection
same,survival protection over treatment at −30 min alone,"C57BL/6 mice; 10-day assay, G1T28 given twice, −24 h and −30 min",no additional protection
same,average number of HSC divisions,BM HSCs; [10],4.6 ± 0.4 divisions
same,proliferation index (PI),BM HSCs; [10],25.2 ± 4.7
same,average number of HSC divisions,BM HSCs; [11],2.4 ± 1.0 divisions
same,proliferation index (PI),BM HSCs; [11],6.2 ± 2.6
same,colony-forming cells surviving,BM progenitors; 1 and 2 days after 5FU treatment,increased the number of colony-forming cells
same,PB count recovery,BM progenitors; G1T28 30 minutes before single 5FU,significantly accelerated the PB count recovery
same,"clinical laboratory testing, vital signs, ECG, physical examination, body weight",[5]; all treatment groups,no clinically relevant changes
same,most frequently reported TEAEs,[5]; single IV infusion,headache and nausea
same,severe or life-threatening TEAEs,[5]; single IV infusion,No TEAEs of severe or life-threatening intensity were reported
same,tolerability,"[5]; single IV infusion, all test doses",well tolerated
same,peripheral blood cell counts,"[5]; single dose, up to 14 days after infusion",did not significantly alter
"O=c1[nH]cc(F)c(=O)[nH]1 [5FU, 5-fluorouracil, reference compound]",plasma t1/2,[6],0.167 to 0.333 h
same,average number of HSC divisions,BM HSCs; [11],5.3 ± 0.5 divisions
same,proliferation index (PI),BM HSCs; [11],41.3 ± 5.4
N.N.O=C([O-])C1(C(=O)[O-])CCC1.[Pt+2] [carboplatin],terminal half-life,[3],6 h
B1,"long-term HSC function, combined use of pegfilgrastim with G1T28",HSCs; [8],abolished the HSC protective effect of G1T28
same,"long-term reconstitution of PB lineages by donor HSCs, primary transplantation",HSCs; [8],did not benefit long-term HSC function
same,survival in serial 5FU assay,C57BL/6 mice,survival benefit
